Screens (PubChem BioAssay)
The list is not random: actives were taken first. Their share in the collection is about 1.8%.
TCR CD3 inh: inhibitors of human TCR-CD3 interaction; inhibition, % at 9.4 µM; 360,000 tested, 0.37% active; TAMRA-labeled TCR probe fluorescence, biochemical;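 also: recombinant mutant TCR 2C K166C tagged with TAMRA read by polarization; 0% = receptor in buffer alone and 100% = receptor with positive control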
mABHD4 FP: ABHD4 (mouse) inhibition, primary FP screen. purified mABHD4, FP-Rh probe fluorescence polarization. inhibition, % at 8.92 µM. 370,000 tested, 0.54% active;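 active = inhibition exceeding the mean over every tested compound plus 3 SD, cut at about 30% in these data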;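 also: 0% = plate median of compound wells and 100% = S159A mutant with DMSO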
Target sequence (Q8VD66 whole entry, looked up): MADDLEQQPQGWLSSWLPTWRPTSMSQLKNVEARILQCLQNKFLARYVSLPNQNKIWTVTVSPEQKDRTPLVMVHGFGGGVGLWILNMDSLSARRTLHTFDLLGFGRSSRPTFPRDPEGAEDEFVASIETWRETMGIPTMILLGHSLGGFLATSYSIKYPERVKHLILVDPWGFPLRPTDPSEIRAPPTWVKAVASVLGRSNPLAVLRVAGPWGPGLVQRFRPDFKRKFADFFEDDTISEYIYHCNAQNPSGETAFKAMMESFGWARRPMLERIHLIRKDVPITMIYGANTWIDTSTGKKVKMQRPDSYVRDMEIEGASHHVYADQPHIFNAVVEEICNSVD
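system = mouse ABHD4 enzyme, wild type | medium = HEPES pH 7.0, NaCl, Pluronic buffer | also added = FP-Rh probe | incubation = Enzyme–compound pre-incubation 45 min, then probe 60 min, both 25 °C | technique = fluorescence polarization, excitation 525 nm, emission 598 nm, BODIPY TMR filters | controls = S159A mutant high control, sample median low control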
SIAE inh: human SIAE inhibition, primary screen | SIAE FP-Rh probe binding, fluorescence polarization | inhibition, % at 9.66 µM | 370,000 tested, 0.69% active;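 active = inhibition above a cutoff: mean of compounds within the control limits plus 3 SD of those, cut at about 17% in these data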;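 also: 0% = plate median of compound wells and 100% = probe without SIAE protein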
HTRA1 inhibitor: HTRA1 (human) protease inhibition | Q92743 | recombinant HTRA1, FP-rhodamine activity-based probe, fluorescence polarization | inhibition, % at 5.96 µM | 340,000 tested, 0.5% active; in the data active = inhibition above about 36%;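 also: 0% = enzyme with DMSO and 100% = wells lacking enzyme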
ARNT TACC3 PPI: ARNT/TACC3 interaction disruption. AlphaScreen His-ARNT PAS-B/GST-TACC3 binding, luminescence; TACC3 fragment carries E629A point mutation. 390,000 tested, 0.66% active. AID 623870. inhibition, % at 9.99 µM;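 active = mean inhibition of replicates at least 50% and at least half of replicates each reaching 50%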;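 also: 0% = complete ARNT plus TACC3 wells and 100% = ARNT alone without TACC3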
HTRA1 conf: confirmation of human HTRA1 inhibitors; shares compounds with HTRA1 inhibitor; recombinant HTRA1, FP-rhodamine activity-based probe, fluorescence polarization; inhibition, % at 5.96 µM; 1,600 tested, 66% active;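 active = mean inhibition over three repeats above a set limit taken from the earlier primary screen, cut at about 37% in these data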;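 also: 0% = HTRA1 with DMSO and 100% = wells lacking HTRA1; inhibitors block probe binding so polarization drops and inhibition rises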
AlphaScreen ctr: AlphaScreen artifact in ARNT/TACC3 counter-screen; shares compounds with ARNT TACC3 PPI; His-ARNT PASB-GST AlphaScreen artifact counter-screen, luminescence; AC50, µM (doses to about 68 µM), for the others: top-dose activity change, negative = signal decrease; 1,200 tested, 50% active; AID 651705;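 active = every separate test run was called active for a drop in luminescence, with AC50 within twice the top valid dose, actives reach about 71 µM in these data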
BSA probe FL: interferes with TAMRA-BSA probe, flagging TCR-CD3 hits; shares compounds with TCR CD3 inh; TAMRA-labeled BSA probe fluorescence counterscreen; inhibition, % at 9.4 µM; 1,200 tested, 10% active; in the data active = inhibition above about 23%;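 also: 0% = buffer low control and 100% = reference high control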
TCR-CD3 conf: TCR-CD3 interaction inhibition, confirmation; shares compounds with TCR CD3 inh; TAMRA-labeled TCR probe fluorescence binding assay; inhibition, % at 9.4 µM; 1,200 tested, 48% active
mABHD4 conf: ABHD4 (mouse) inhibition, FP confirmation | shares compounds with mABHD4 FP | purified mABHD4, FP-Rh probe fluorescence polarization | inhibition, % at 8.92 µM | 1,800 tested, 55% active | AID 720658;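 active = mean inhibition across replicates above the hit cutoff set in the primary screen, cut at about 30% in these data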;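 also: 0% = wild-type ABHD4 with DMSO and 100% = catalytically dead S159A mutant with DMSO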
SIAE inh conf: confirmation of human SIAE inhibitors. shares compounds with SIAE inh. SIAE FP-Rh activity-based probe, fluorescence polarization. inhibition, % at 9.66 µM. 2,300 tested, 13% active. AID 1117263;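 active = mean inhibition of the replicates above the hit cutoff set in the primary screen, cut at about 17% in these data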;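 also: 0% = SIAE with DMSO and probe and 100% = probe without SIAE; inhibitors lower polarization as more probe stays unbound to SIAE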
* hit, by the source's call; nt = no result shown; + = active, no number. Rule as the data show it, unless noted: active = inhibition above about 19%; inactive = the rest.

SMILES	TCR CD3 inh	mABHD4 FP	SIAE inh	HTRA1 inhibitor	ARNT TACC3 PPI	HTRA1 conf	mABHD4 conf	SIAE inh conf	others
CCOc1cc(N2CCOCC2)c(OCC)cc1NC(=O)CN1C(=O)NC2(CCCCC2C)C1=O (stereo unspecified)	-7	8	14	6	-12	nt	nt	nt
CN(C1=C(N2CCCCC2)C(=O)c2ccccc2C1=O)c1ccccc1	-10	38*	20*	66*	47*	75*	69*	14
C/C(=N\NC(=O)c1cc(O)ccc1O)c1cccc(NC(=O)c2ccc(Cl)cc2)c1	46*	57*	26*	44*	1	17	42*	10	BSA probe FL=-17;TCR-CD3 conf=9
CC(C)NC(=O)N(C)C[C@@H]1Oc2ncc(C#CCN(C)C)cc2C(=O)N([C@H](C)CO)C[C@@H]1C	nt	nt	nt	nt	28	nt	nt	nt
CCOC(=O)c1nc(Nc2ccc(Nc3ccccc3)cc2)c2ccccc2n1	2	21	22*	46*	-1	60*	nt	3
CNc1ccc2c3c(cccc13)C(=O)N(C)C2=O	83*	103*	70*	84*	-37	75*	119*	66*	BSA probe FL=138*;TCR-CD3 conf=104*
Cc1cc(C)c(Nc2cc(S(=O)(=O)O)c(N)c3c2C(=O)c2ccccc2C3=O)c(C)c1	6	77*	35*	66*	55*	67*	110*	29*
CN1C(=O)c2cc(NC(=O)c3cscn3)ccc2OC[C@H]2O[C@@H](CC(=O)N3CCOCC3)CC[C@H]21	nt	nt	nt	nt	1	nt	nt	nt
O=C(O)/C=C\C(=O)Nc1ccc(N2CCN(c3ccc(F)cc3)CC2)cc1	28*	44*	33*	43*	4	14	10	3	BSA probe FL=5;TCR-CD3 conf=3
O=C(NCc1ccccn1)C1Nc2ccc(OC(F)(F)F)cc2C2C=CCC12 (stereo unspecified)	-7	48*	17*	43*	0	-1	-4	1
Cc1ccc(C(C)C)c(OCc2ccc(C(=O)N/N=C/c3cccc(O)c3O)cc2)c1	18	12	28*	83*	-14	78*	nt	-1
Nc1ccc(O)c2c1C(=O)c1ccccc1C2=O	43*	87*	55*	88*	42	96*	74*	54*	BSA probe FL=24*;TCR-CD3 conf=27*
O=c1c2ccccc2nc(COc2ccccc2)n1/N=C/c1cc([N+](=O)[O-])ccc1O	23*	3	20*	36*	30	47*	nt	-10	BSA probe FL=-4;TCR-CD3 conf=43*
Cc1ccc(C(C)C)c(OCc2ccc(C(=O)N/N=C/c3ccc(O)c(O)c3)cc2)c1	-1	18	26*	63*	-3	56*	nt	-14
COC(=O)/C(=C\c1c[nH]c2ccccc12)NC(C)=O	6	1	-2	-3	-2	nt	nt	nt
Cc1nc(Nc2ccc(Cl)cc2)c2nnn(Cc3ccccc3)c2n1	3	0	1	-9	1	nt	nt	nt
C[C@H](CO)N1C[C@H](C)[C@H](CN(C)C(=O)Nc2ccccc2)Oc2ccc(NC(=O)Cc3ccccc3)cc2CC1=O	nt	nt	nt	nt	1	nt	nt	nt
Cc1cccc(/C=C/C(=O)c2cc(Br)ccc(=O)c2O)c1	1	36*	9	57*	4	59*	26	nt
CO[C@@H]1CN(C)C(=O)c2ccc(NC(=O)Nc3ccccc3F)cc2OC[C@H](C)N(C(C)=O)C[C@@H]1C	nt	nt	nt	nt	-3	nt	nt	nt
COc1cccc(-c2cn(CC[C@H]3CC[C@H](NC(C)=O)[C@H](CO)O3)nn2)c1	nt	nt	nt	nt	-6	nt	nt	nt
O=C(C[C@@H]1C=C[C@@H](NC(=O)c2ccncc2)[C@@H](CO)O1)NCCc1ccncc1	nt	nt	nt	nt	0	nt	nt	nt
Cc1cc(SCC(=O)c2ccc(O)c(O)c2)n2nc(C)c(-c3ccccc3)c2n1	25*	24	5	56*	3	65*	nt	nt	BSA probe FL=-2;TCR-CD3 conf=48*
CCN(CC)Cc1cc(Nc2c3ccccc3nc3c4ccccc4n(C)c23)cc(CN(CC)CC)c1O	9	33*	17*	38*	29	18	nt	4
C[C@@H]1CCCCO[C@@H](CN(C)C(=O)NC2CCCCC2)[C@H](C)CN([C@H](C)CO)C(=O)c2cc(NC(=O)c3ccncc3)ccc2O1	nt	nt	nt	nt	4	nt	nt	nt
COc1ccccc1C(NC(C)=O)c1cc(Cl)c2cccnc2c1O (stereo unspecified)	5	6	22*	49*	7	71*	nt	14
SMILES	TCR CD3 inh	mABHD4 FP	SIAE inh	HTRA1 inhibitor	ARNT TACC3 PPI	HTRA1 conf	mABHD4 conf	SIAE inh conf	others
COc1cccc(NC=C2C(=O)OC3(CCCCC3)OC2=O)c1	0	21	1	-6	7	nt	nt	nt
COc1cccc2c1C(=O)c1c(O)c3c(c(O)c1C2=O)C[C@@](O)(C(C)=O)C[C@@H]3O[C@H]1C[C@H](N)[C@H](O)[C@H](C)O1	162*	62*	45*	72*	17	74*	48*	nt	BSA probe FL=183*;TCR-CD3 conf=150*
CCN(CCCNc1cc2c(c(N)c1S(=O)(=O)O)C(=O)c1ccccc1C2=O)c1ccccc1	3	102*	33*	86*	nt	83*	103*	23*
Nc1cccc2c(=O)c3ccccc3[nH]c12	18	60*	30*	55*	4	18	41*	5
COc1ccc(NC(=O)N[C@H]2CC[C@H](CCn3cc(-c4ccccn4)nn3)O[C@H]2CO)cc1	nt	nt	nt	nt	41	nt	nt	nt
CC(NC(=O)NCCCn1ccnc1)(C(F)(F)F)C(F)(F)F	7	5	-6	3	6	nt	nt	nt
Cc1ccc(NC(=S)NNc2ncc(C(F)(F)F)cc2Cl)c(C)c1	-4	14	-6	12	19	nt	nt	nt
CCCCC(=O)NC(c1ccc(N(CC)CC)cc1)c1ccc2cccnc2c1O (stereo unspecified)	-8	14	18*	60*	37	66*	nt	15
CCOC(=O)CSc1nc2ccc(NC(C)=O)cc2s1	-5	-1	3	8	-6	nt	nt	nt
COc1ccc(C#Cc2ccc([C@@H]3[C@@H](CO)N4CCCCN(C(=O)Nc5ccc(F)cc5)C[C@@H]34)cc2)cc1	nt	nt	nt	nt	31	nt	nt	nt
C[C@@H]1CN([C@H](C)CO)C(=O)Cc2cc(NC(=O)Cc3cn(C)c4ccccc34)ccc2O[C@@H]1CN(C)S(=O)(=O)c1cccs1	nt	nt	nt	nt	-27	nt	nt	nt
